Activity calls are given as the source filed them. No cut-off for these calls is given here.
How the values were obtained:
[1] = tested on: Mus musculus; test: Acute toxicity in Balb/C mouse assessed as reduction in body weight at 10.5 umol/kg, ip administered thrice a week for 2 weeks measured 48 hrs after last dose; format: organism-based; details: in vivo
How it was run: (§1)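 Male Balb/c mice aged 6–8 weeks, n=4 per group, dosed i.p. with compound suspended in PBS and filter sterilized, 10 ul/g body weight. Body weight tracked throughout the live phase. Under isoflurane anaesthesia, terminal cardiac-puncture bleed; serum taken for transaminases and other chemistries. Sacrifice by cervical dislocation 48 h after last dose, with liver and spleen weighed at necropsy. Kidneys examined by histopathology.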

[2] = tested on: Mus musculus; test: Acute toxicity in Balb/C mouse assessed as reduction in body weight at 1.5 to 6.0 umol/kg, ip administered thrice a week for 2 weeks measured 48 hrs after last dose; format: organism-based; details: in vivo; how it was run: as §1
[3] = tested on: Mus musculus; test: Acute toxicity in Balb/C mouse assessed as change in spleen weight at 1.5 to 6.0 umol/kg, ip administered thrice a week for 2 weeks measured 48 hrs after last dose; format: organism-based; details: in vivo; how it was run: as §1
[4] = tested on: Mus musculus; test: Acute toxicity in Balb/C mouse assessed as change in liver weight at 1.5 to 6.0 umol/kg, ip administered thrice a week for 2 weeks measured 48 hrs after last dose; format: organism-based; details: in vivo; how it was run: as §1
[5] = tested on: Mus musculus; test: Acute toxicity in Balb/C mouse assessed as change in plasma chemistry at 1.5 to 6.0 umol/kg, ip administered thrice a week for 2 weeks measured 48 hrs after last dose; format: organism-based; details: in vivo; how it was run: as §1
[6] = tested on: Mus musculus; test: Inhibition of IR expression in Balb/C mouse kidney assessed as upregulation of IR-A transcript at 6.0 umol/kg, ip administered thrice a week for 2 weeks measured 48 hrs after last dose […]; format: functional, organism-based
How it was run: (§2)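 Male Balb/c mice, n=4 per group, dosed i.p. in PBS and sacrificed 48 h after last dose. Liver, kidney and adipose tissue homogenised at once in 4 M guanidine isothiocyanate, 25 mM EDTA, 50 mM Tris-HCl pH 6. RNA purified on columns and run by fluorescence-based quantitative RT-PCR. Target transcript levels normalised to cyclophilin A and expressed relative to saline-treated controls.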

[7] = tested on: Mus musculus; test: Inhibition of IR expression in Balb/C mouse kidney assessed as upregulation of IR-A transcript at 1.5 umol/kg, ip administered thrice a week for 2 weeks measured 48 hrs after last dose […]; format: functional, organism-based; how it was run: as §2
[8] = tested on: Mus musculus; test: Inhibition of IR expression in Balb/C mouse kidney assessed as reduction in IR-B transcript at 6.0 umol/kg, ip administered thrice a week for 2 weeks measured 48 hrs after last dose […]; format: functional, organism-based; how it was run: as §2
[9] = tested on: Mus musculus; test: Inhibition of IR expression in Balb/C mouse kidney assessed as reduction in IR-B transcript at 1.5 umol/kg, ip administered thrice a week for 2 weeks measured 48 hrs after last dose […]; format: functional, organism-based; how it was run: as §2
[10] = tested on: Mus musculus; test: Inhibition of IR expression in Balb/C mouse adipose tissue assessed as reduction in IR-B transcript at 6.0 umol/kg, ip administered thrice a week for 2 weeks measured 48 hrs after last dose […]; format: functional; design: scale not given: the % may be the effect or the level left; how it was run: as §2
[11] = tested on: Mus musculus; test: Inhibition of IR expression in Balb/C mouse adipose tissue assessed as upregulation of IR-A transcript at 6.0 umol/kg, ip administered thrice a week for 2 weeks measured 48 hrs after last dose by […]; format: functional; design: scale not given: the % may be the effect or the level left; how it was run: as §2
[12] = tested on: Mus musculus; test: Inhibition of IR expression in Balb/C mouse liver assessed as upregulation of IR-A transcript at 6.0 umol/kg, ip administered thrice a week for 2 weeks measured 48 hrs after last dose by quantitative RT-PCR analysis
[13] = tested on: Mus musculus; test: Inhibition of IR expression in Balb/C mouse liver assessed as upregulation of IR-A transcript at 1.5 umol/kg, ip administered thrice a week for 2 weeks measured 48 hrs after last dose by quantitative RT-PCR analysis
[14] = tested on: Mus musculus; test: Acute toxicity in Balb/C mouse assessed as reduction in body weight at 33 mg/kg, ip administered thrice a week for 2 weeks measured 48 hrs after last dose; format: organism-based; design: dose 33 mg/kg, route intraperitoneal; details: in vivo; how it was run: as §1
[15] = tested on: Mus musculus; test: Acute toxicity in Balb/C mouse assessed as reduction in body weight at 8.5 mg/kg, ip administered thrice a week for 2 weeks measured 48 hrs after last dose; format: organism-based; design: dose 8.5 mg/kg, route intraperitoneal; details: in vivo; how it was run: as §1
[16] = tested on: Mus musculus; test: Acute toxicity in Balb/C mouse assessed as necrosis in kidney at 33 mg/kg, ip administered thrice a week for 2 weeks measured 48 hrs after last dose; format: organism-based; design: dose 33 mg/kg, route intraperitoneal; details: in vivo; how it was run: as §1
[17] = tested on: Mus musculus; test: Acute toxicity in Balb/C mouse assessed as necrosis in kidney at 8.5 mg/kg, ip administered thrice a week for 2 weeks measured 48 hrs after last dose; format: organism-based; design: dose 8.5 mg/kg, route intraperitoneal; details: in vivo; how it was run: as §1
[18] = tested on: Mus musculus; test: Inhibition of PTEN expression in Balb/C mouse kidney assessed as increase in mRNA levels at 8.25 mg/kg, ip administered thrice a week for 2 weeks measured 48 hrs after last dose […]; format: functional, organism-based; design: dose 8.25 mg/kg; how it was run: as §2
[19] = tested on: Mus musculus; test: Inhibition of PTEN expression in Balb/C mouse kidney assessed as increase in mRNA levels at 33 mg/kg, ip administered as single dose measured 48 hrs after last dose […]; format: functional, organism-based; design: dose 33 mg/kg; how it was run: as §2
[20] = tested on: Mus musculus; test: Inhibition of PTEN expression in Balb/C mouse adipose tissue assessed as increase in mRNA levels at 8.25 mg/kg, ip administered thrice a week for 2 weeks measured 48 hrs after last dose by […]; format: functional, organism-based; design: dose 8.25 mg/kg; how it was run: as §2
[21] = tested on: Mus musculus; test: Inhibition of PTEN expression in Balb/C mouse liver assessed as increase in mRNA levels at 8.25 mg/kg, ip administered thrice a week for 2 weeks measured 48 hrs after last dose […]; format: functional, organism-based; design: dose 8.25 mg/kg; how it was run: as §2

Cc1cn(CC(=O)N(CCNC(=O)CN(CCNC(=O)CN(CCNC(=O)CN(CCNC(=O)CN(CCNC(=O)CN(CCNC(=O)CN(CCNC(=O)CN(CCNC(=O)[C@H](CCCCN)N(CCNC(=O)CN(CCNC(=O)CN(CCNC(=O)CN(CCNC(=O)[C@H](CCCCN)NC(=O)[C@H](CCCCN)NC(=O)[C@H](CCCCN)NC(=O)[C@H](CCCCN)NC(=O)[C@H](CCCCN)NC(=O)[C@H](CCCCN)NC(=O)[C@H](CCCCN)NC(=O)[C@@H](N)CCCCN)C(=O)Cn2cnc3c(N)ncnc32)C(=O)Cn2ccc(N)nc2=O)C(=O)Cn2ccc(N)nc2=O)C(=O)Cn2cc(C)c(=O)[nH]c2=O)C(=O)Cn2cnc3c(N)ncnc32)C(=O)Cn2ccc(N)nc2=O)C(=O)Cn2cc(C)c(=O)[nH]c2=O)C(=O)Cn2cnc3c(=O)[nH]c(N)nc32)C(=O)Cn2cc(C)c(=O)[nH]c2=O)C(=O)Cn2ccc(N)nc2=O)C(=O)Cn2ccc(N)nc2=O)CC(=O)NCCN(CC(=O)NCCN(CC(=O)NCCN(CC(=O)NCCN(CC(=O)NCCN(CC(=O)NCCN(CC(=O)NCCN(CC(=O)NCCN(CC(=O)N[C@@H](CCCCN)C(N)=O)C(=O)Cn2cnc3c(N)ncnc32)C(=O)Cn2ccc(N)nc2=O)C(=O)Cn2ccc(N)nc2=O)C(=O)Cn2cnc3c(N)ncnc32)C(=O)Cn2ccc(N)nc2=O)C(=O)Cn2cnc3c(=O)[nH]c(N)nc32)C(=O)Cn2cnc3c(=O)[nH]c(N)nc32)C(=O)Cn2ccc(N)nc2=O)c(=O)[nH]c1=O
Activity [1]: Toxic
Activity [2]: Non-toxic
Activity [3]: Non-toxic
Activity [4]: Non-toxic
Activity [5]: Non-toxic
Activity [6]: Active
Activity [7]: Active
Activity [8]: inactive
Activity [9]: inactive
Activity [10]: 50%
Activity [11]: 200%
Activity [12]: Active
Activity [13]: Active

Cc1cn(CC(=O)N(CCNC(=O)CN(CCNC(=O)[C@H](CCCCN)N(CCNC(=O)CNC(=O)[C@@H](CCCCN)NC(=O)[C@@H](CCCCN)NC(=O)[C@@H](C)NC(=O)[C@@H](CC(C)C)NC(=O)[C@@H](CCCCN)NC(=O)[C@@H](CC(C)C)NC(=O)[C@@H](C)NC(=O)[C@@H](C)NC(=O)[C@@H](CCCCN)NC(=O)[C@@H](CC(C)C)NC(=O)[C@@H](CC(C)C)NC(=O)[C@@H](CCCCN)NC(=O)[C@H](N)CCCCN)C(=O)Cn2cc(C)c(=O)[nH]c2=O)C(=O)Cn2ccc(N)nc2=O)CC(=O)NCCN(CC(=O)NCCN(CC(=O)NCCN(CC(=O)NCCN(CC(=O)NCCN(CC(=O)NCCN(CC(=O)NCCN(CC(=O)NCCN(CC(=O)NCCN(CC(=O)NCCN(CC(=O)NCCN(CC(=O)NCCN(CC(=O)NCCN(CC(=O)N[C@@H](CCCCN)C(N)=O)C(=O)Cn2cnc3c(N)ncnc32)C(=O)Cn2ccc(N)nc2=O)C(=O)Cn2cnc3c(N)ncnc32)C(=O)Cn2cc(C)c(=O)[nH]c2=O)C(=O)Cn2ccc(N)nc2=O)C(=O)Cn2cc(C)c(=O)[nH]c2=O)C(=O)Cn2cnc3c(N)ncnc32)C(=O)Cn2ccc(N)nc2=O)C(=O)Cn2cnc3c(N)ncnc32)C(=O)Cn2ccc(N)nc2=O)C(=O)Cn2cnc3c(=O)[nH]c(N)nc32)C(=O)Cn2cnc3c(N)ncnc32)C(=O)Cn2ccc(N)nc2=O)c(=O)[nH]c1=O
Activity [14]: Toxic
Activity [15]: Toxic
Activity [16]: Toxic
Activity [17]: Toxic
Activity [18]: inactive
Activity [19]: inactive
Activity [20]: inactive
Activity [21]: inactive

From ChEMBL document CHEMBL1155469, “Peptide nucleic acids conjugated to short basic peptides show improved pharmacokinetics and antisense activity in adipose tissue” (J Med Chem, 2010)
